*1 amine or outer side, *2 acyl side, *3 side chain or, on linkers, in order; H or OH if unused. Where a SMILES comes first, the peptide text is derived from it. Bridges are numbered along the chain shown (N, C = ends). [ ]: non-standard residue; d: D form. The star is where a group is joined. Staurosporine = CO[C@@H]1[C@H](N(C)*)C[C@H]2O[C@]1(C)n1c3ccccc3c3c4c(c5c6ccccc6n2c5c31)C(=O)NC4; Suc = O=C(CCC(=O)[*:2])[*:1]; Dap = NC[C@H](N)C(=O)O; βAla = NCCC(=O)O
What was measured:
[1] = biological target: Tyrosine-protein kinase JAK2 (Homo sapiens) (UniProt O60674); assay: Binding affinity to human JAK2 kinase domain 2 at 500 nM by cell-based competition binding assay relative to control in presence of DTT
How it was run: (§1)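 Competition binding screen (Ambit) across a panel of 90 kinases, scoring test ligand displacement of each kinase's binding relative to control. The screen ran under reducing conditions with 7.5 mM DTT.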

[2] = biological target: Serine/threonine-protein kinase 32C (Homo sapiens) (UniProt Q86UX6); assay: Binding affinity to human YANK3 at 500 nM by cell-based competition binding assay relative to control in presence of DTT
[3] = test system: Mast/stem cell growth factor receptor Kit (Homo sapiens), P10721 [D816V]; assay: Binding affinity to human KIT D816V mutant at 500 nM by cell-based competition binding assay relative to control in presence of DTT; how it was run: as §1
[4] = biological target: Mitogen-activated protein kinase 10 (Homo sapiens) (UniProt P53779); assay: Binding affinity to human JNK3 at 500 nM by cell-based competition binding assay relative to control in presence of DTT; how it was run: as §1
[5] = biological target: T1, Testis-specific serine/threonine-protein kinase 1 (Homo sapiens) (UniProt Q9BXA7); assay: Binding affinity to human TSSK1 at 500 nM by cell-based competition binding assay relative to control in presence of DTT
T1 sequence (whole entry): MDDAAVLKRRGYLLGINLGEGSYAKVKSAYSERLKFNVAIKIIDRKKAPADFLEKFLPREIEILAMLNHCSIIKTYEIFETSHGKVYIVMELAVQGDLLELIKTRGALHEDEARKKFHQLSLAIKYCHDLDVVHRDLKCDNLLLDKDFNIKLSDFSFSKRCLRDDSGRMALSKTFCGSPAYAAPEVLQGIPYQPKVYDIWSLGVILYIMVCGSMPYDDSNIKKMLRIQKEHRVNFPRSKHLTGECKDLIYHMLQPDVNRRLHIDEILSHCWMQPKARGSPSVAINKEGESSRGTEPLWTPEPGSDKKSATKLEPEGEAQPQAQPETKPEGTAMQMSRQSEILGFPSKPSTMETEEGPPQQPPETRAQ

[6] = biological target: T2, Aurora kinase A (Homo sapiens) (UniProt O14965); assay: Binding affinity to human aurora kinase A at 200 nM by cell-based competition binding assay relative to control in presence of DTT
T2 sequence (whole entry): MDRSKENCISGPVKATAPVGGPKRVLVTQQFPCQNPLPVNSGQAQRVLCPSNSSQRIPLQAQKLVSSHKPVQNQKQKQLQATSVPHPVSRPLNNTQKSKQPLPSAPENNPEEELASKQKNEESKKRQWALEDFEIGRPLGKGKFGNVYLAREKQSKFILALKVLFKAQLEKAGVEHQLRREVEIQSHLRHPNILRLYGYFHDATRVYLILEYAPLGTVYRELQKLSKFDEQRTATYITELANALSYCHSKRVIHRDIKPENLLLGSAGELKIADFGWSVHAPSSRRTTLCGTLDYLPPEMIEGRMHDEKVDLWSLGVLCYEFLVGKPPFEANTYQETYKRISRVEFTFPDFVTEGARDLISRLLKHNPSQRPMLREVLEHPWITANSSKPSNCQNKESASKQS

[7] = biological target: Focal adhesion kinase 1 (Homo sapiens) (UniProt Q05397); assay: Binding affinity to human PTK2 at 200 nM by cell-based competition binding assay relative to control in presence of DTT
[8] = biological target: Fibroblast growth factor receptor 3 (Homo sapiens) (UniProt P22607); assay: Binding affinity to human FGFR3 at 200 nM by cell-based competition binding assay relative to control in presence of DTT
How it was run: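 Commercial (Ambit) competitive kinase-binding panel of 90 kinases measured the binding profile. Run under reducing conditions of 7.5 mM DTT. Binding is expressed relative to control.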

[9] = biological target: T3, Protein kinase C epsilon type (Homo sapiens) (UniProt Q02156); assay: Binding affinity to human PRKCepsilon at 200 nM by cell-based competition binding assay relative to control in presence of DTT
T3 sequence (whole entry): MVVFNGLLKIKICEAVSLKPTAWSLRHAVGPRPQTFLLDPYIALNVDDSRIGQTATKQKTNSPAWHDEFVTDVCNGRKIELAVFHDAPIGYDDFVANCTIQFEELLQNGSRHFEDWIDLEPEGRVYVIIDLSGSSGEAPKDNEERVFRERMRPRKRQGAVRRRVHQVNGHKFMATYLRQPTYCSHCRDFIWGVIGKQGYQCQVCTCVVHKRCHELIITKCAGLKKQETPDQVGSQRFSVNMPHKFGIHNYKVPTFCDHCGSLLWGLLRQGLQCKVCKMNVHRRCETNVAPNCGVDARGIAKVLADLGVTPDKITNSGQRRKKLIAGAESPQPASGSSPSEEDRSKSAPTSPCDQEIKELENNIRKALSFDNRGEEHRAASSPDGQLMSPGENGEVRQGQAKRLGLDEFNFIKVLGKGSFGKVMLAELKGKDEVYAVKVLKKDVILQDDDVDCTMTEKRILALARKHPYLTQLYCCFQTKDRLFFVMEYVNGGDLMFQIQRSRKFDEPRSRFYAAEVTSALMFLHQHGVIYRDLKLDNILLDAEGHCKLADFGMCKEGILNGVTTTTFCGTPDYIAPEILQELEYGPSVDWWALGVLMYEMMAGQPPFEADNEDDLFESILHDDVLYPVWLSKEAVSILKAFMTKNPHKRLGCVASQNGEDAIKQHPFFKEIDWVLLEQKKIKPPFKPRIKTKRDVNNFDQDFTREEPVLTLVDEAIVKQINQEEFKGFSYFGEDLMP

[10] = biological target: Cyclin-dependent kinase 3 (Homo sapiens) (UniProt Q00526); assay: Binding affinity to human CDK3 at 50 nM by cell-based competition binding assay relative to control in presence of DTT
How it was run: (§2)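 Kinase binding profiling ran on a commercial (Ambit) competitive binding screen against a panel of 90 kinases. The screen used reducing conditions with 7.5 mM DTT. To withstand the DTT, the bivalent ligand was tested as its amide isostere, with the disulfide replaced. A staurosporine derivative carrying a 3 β-alanine linker was run as the reference compound.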

[11] = biological target: Serine/threonine-protein kinase pim-2 (Homo sapiens) (UniProt Q9P1W9); assay: Binding affinity to human PIM2 at 50 nM by cell-based competition binding assay relative to control in presence of DTT
[12] = biological target: Cyclin-dependent kinase 16 (Homo sapiens) (UniProt Q00536); assay: Binding affinity to human PCTK1 at 50 nM by cell-based competition binding assay relative to control in presence of DTT
[13] = biological target: Insulin-like growth factor 1 receptor (Homo sapiens) (UniProt P08069); assay: Binding affinity to human IGF1R at 50 nM by cell-based competition binding assay relative to control in presence of DTT; how it was run: as §1
[14] = biological target: Tyrosine-protein kinase ABL1 (Homo sapiens) (UniProt P00519); assay: Binding affinity to human ABL1 at 50 nM by cell-based competition binding assay relative to control in presence of DTT; how it was run: as §2

Focal adhesion kinase 1 (Homo sapiens), sequence (Q05397 2-1052 limits assumed): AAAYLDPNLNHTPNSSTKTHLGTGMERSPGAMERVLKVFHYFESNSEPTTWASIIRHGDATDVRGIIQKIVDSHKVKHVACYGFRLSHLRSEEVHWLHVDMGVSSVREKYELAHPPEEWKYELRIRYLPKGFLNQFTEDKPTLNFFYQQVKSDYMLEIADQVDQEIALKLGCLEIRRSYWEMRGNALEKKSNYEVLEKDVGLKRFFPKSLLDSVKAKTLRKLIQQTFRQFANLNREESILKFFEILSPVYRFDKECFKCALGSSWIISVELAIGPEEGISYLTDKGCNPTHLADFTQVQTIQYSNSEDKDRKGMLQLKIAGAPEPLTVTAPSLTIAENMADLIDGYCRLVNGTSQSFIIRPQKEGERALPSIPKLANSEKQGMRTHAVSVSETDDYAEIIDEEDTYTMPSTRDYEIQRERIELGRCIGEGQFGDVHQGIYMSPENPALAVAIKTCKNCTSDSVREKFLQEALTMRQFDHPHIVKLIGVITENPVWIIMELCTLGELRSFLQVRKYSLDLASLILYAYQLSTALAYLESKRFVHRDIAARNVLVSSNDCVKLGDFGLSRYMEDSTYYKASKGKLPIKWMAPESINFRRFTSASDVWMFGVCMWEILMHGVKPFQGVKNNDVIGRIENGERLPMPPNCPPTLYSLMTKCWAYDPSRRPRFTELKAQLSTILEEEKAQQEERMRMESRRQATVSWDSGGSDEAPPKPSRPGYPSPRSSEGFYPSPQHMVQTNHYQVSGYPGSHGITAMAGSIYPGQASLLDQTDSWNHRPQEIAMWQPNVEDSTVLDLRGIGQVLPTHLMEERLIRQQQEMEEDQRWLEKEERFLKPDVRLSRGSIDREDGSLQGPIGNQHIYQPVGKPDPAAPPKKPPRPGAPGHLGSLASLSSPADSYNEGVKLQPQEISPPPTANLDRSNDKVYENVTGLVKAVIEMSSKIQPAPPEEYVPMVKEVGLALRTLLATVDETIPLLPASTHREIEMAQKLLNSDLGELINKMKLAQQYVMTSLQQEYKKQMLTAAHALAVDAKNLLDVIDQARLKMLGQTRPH
Insulin-like growth factor 1 receptor (Homo sapiens), sequence (P08069 31-736 limits assumed): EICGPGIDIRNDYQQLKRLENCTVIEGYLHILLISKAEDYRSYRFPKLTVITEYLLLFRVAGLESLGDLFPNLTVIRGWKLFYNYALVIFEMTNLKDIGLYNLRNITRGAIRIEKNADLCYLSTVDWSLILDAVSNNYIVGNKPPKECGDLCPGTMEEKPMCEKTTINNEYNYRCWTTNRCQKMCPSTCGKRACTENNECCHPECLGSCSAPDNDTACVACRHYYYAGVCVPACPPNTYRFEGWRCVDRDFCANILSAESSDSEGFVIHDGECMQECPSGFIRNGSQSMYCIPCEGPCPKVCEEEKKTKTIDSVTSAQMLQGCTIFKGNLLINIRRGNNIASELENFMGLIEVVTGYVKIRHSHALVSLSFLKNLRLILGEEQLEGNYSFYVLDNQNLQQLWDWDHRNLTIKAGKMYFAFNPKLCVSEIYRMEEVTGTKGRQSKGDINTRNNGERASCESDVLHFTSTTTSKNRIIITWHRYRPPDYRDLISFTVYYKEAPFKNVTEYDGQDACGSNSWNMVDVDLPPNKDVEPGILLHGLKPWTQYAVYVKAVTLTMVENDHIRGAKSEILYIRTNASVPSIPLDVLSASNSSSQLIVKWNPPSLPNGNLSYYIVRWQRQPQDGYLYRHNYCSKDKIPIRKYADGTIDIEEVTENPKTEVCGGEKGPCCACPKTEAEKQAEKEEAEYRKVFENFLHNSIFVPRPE
Insulin-like growth factor 1 receptor (Homo sapiens), sequence (P08069 741-1367 limits assumed): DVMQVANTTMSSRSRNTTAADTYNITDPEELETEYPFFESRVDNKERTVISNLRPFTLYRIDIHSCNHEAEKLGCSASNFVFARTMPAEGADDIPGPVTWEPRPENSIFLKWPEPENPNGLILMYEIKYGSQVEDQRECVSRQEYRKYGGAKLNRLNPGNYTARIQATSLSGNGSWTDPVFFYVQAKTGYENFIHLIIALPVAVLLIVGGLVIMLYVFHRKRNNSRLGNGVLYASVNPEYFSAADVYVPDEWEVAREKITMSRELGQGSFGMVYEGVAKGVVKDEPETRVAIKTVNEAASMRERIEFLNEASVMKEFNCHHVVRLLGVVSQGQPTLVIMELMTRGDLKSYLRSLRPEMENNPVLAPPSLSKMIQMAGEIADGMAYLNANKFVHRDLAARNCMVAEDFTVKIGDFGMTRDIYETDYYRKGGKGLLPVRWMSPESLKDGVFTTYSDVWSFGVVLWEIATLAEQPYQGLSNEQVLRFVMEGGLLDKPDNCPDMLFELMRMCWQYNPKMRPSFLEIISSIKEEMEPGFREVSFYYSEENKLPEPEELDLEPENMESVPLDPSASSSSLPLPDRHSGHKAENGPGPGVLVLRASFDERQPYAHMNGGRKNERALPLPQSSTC
Mast/stem cell growth factor receptor Kit (Homo sapiens), P10721 [D816V], sequence (P10721 whole entry D816V): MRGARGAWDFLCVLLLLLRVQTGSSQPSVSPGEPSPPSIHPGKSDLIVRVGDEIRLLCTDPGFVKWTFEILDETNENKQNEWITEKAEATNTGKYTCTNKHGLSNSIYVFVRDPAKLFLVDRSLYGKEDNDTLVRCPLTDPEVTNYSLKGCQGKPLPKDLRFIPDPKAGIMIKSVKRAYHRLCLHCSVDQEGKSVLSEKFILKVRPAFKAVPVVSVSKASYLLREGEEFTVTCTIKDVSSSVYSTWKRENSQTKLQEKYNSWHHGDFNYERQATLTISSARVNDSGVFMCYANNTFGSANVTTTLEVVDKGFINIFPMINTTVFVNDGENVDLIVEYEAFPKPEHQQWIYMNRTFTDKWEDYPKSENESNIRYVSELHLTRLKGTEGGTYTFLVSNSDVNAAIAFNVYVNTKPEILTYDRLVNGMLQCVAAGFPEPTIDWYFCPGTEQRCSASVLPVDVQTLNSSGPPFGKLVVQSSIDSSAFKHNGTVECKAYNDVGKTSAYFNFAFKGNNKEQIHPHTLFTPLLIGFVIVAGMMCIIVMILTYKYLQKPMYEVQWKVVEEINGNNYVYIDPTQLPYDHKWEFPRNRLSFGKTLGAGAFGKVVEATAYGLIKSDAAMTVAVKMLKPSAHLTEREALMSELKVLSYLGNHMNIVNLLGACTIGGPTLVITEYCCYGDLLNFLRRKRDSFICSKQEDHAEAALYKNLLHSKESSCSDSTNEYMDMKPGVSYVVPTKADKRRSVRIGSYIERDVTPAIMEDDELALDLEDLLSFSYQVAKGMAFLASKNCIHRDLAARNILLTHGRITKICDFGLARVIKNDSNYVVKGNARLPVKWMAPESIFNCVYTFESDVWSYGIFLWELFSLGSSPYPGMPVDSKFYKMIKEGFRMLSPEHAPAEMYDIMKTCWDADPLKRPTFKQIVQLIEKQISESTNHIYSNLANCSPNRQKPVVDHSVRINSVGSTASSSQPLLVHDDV
Cyclin-dependent kinase 16 (Homo sapiens), sequence (Q00536 whole entry): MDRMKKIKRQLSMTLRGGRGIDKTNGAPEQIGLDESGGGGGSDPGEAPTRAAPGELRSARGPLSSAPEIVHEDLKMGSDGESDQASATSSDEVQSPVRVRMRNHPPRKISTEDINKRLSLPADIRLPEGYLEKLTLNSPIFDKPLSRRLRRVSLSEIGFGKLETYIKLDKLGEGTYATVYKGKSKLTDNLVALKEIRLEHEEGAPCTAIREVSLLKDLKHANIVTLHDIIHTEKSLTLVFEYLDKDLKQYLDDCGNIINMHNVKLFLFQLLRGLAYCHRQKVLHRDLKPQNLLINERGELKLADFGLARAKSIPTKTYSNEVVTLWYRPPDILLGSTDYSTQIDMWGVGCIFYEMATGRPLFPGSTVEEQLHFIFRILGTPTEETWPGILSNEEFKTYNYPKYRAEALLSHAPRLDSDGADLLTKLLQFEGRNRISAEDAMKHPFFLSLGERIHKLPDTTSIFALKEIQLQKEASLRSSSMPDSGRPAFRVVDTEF
Fibroblast growth factor receptor 3 (Homo sapiens), sequence (P22607 23-806 limits assumed): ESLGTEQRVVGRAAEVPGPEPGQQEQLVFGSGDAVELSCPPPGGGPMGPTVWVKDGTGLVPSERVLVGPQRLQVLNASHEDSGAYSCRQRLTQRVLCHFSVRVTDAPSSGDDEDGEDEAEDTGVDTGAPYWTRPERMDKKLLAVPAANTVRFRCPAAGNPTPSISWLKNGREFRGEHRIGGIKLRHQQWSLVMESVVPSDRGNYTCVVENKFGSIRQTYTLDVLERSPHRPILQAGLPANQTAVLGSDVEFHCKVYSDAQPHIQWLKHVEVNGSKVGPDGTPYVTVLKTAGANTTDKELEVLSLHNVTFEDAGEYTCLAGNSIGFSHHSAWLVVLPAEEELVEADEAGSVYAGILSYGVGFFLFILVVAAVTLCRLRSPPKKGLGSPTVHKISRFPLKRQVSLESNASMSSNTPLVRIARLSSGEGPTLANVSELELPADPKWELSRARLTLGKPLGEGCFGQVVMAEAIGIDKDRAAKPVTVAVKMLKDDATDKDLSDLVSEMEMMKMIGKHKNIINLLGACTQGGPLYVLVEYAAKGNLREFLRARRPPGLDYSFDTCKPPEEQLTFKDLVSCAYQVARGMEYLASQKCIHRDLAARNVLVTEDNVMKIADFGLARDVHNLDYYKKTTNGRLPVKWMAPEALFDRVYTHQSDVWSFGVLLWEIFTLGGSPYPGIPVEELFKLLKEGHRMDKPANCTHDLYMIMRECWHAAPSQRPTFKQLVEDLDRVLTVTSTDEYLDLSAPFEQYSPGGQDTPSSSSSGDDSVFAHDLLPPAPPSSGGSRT
Cyclin-dependent kinase 3 (Homo sapiens), sequence (Q00526 whole entry, looked up): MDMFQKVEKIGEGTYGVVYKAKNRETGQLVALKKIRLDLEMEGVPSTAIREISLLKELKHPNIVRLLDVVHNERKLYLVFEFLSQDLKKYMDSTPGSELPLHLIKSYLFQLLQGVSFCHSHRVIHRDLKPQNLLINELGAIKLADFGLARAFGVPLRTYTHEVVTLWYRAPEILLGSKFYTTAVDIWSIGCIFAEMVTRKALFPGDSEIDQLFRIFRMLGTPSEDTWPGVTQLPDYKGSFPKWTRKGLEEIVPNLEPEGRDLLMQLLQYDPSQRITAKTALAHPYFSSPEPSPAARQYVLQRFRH

CO[C@@H]1[C@H](N(C)C(=O)CCC(=O)NCCC(=O)NCCC(=O)NCCC(N)=O)C[C@H]2O[C@]1(C)n1c3ccccc3c3c4c(c5c6ccccc6n2c5c31)C(=O)NC4
Activity [1]: 2.4%
Activity [2]: 100%
Activity [3]: 1%
Activity [4]: 55%
Activity [5]: 2.6%

CO[C@@H]1[C@H](N(C)C(=O)CCC(=O)NCCC(=O)NCCC(=O)NCCC(=O)NCCC(=O)NCCC(=O)NCCC(=O)NCCC(=O)N[C@H]2CSSC[C@@H](C(=O)NCC(N)=O)NC(=O)CNC(=O)[C@H](Cc3ccccc3)NC(=O)[C@H](C(C)C)NC(=O)[C@H](CCCNC(=N)N)NC(=O)[C@H](Cc3ccccc3)NC(=O)[C@H](C(C)C)NC2=O)C[C@H]2O[C@]1(C)n1c3ccccc3c3c4c(c5c6ccccc6n2c5c31)C(=O)NC4 ({Staurosporine-Suc-βAla-βAla-βAla-βAla-βAla-βAla-βAla}-CVFRVFGCG-NH2; disulfide 1-8)
Activity [6]: 19%
Activity [7]: 91%
Activity [8]: 85%
Activity [9]: 0%

CO[C@@H]1[C@H](N(C)C(=O)CCC(=O)NCCC(=O)NCCC(=O)NCCC(=O)NCCC(=O)NCCC(=O)NCCC(=O)NCCC(=O)N[C@H]2CNC(=O)C[C@@H](C(N)=O)NC(=O)CNC(=O)[C@H](Cc3ccccc3)NC(=O)[C@H](C(C)C)NC(=O)[C@H](CCCNC(=N)N)NC(=O)[C@H](Cc3ccccc3)NC(=O)[C@H](C(C)C)NC2=O)C[C@H]2O[C@]1(C)n1c3ccccc3c3c4c(c5c6ccccc6n2c5c31)C(=O)NC4 ({Staurosporine-Suc-βAla-βAla-βAla-βAla-βAla-βAla-βAla}-[Dap]VFRVFGD-NH2; lactam 1-8)
Activity [10]: 100%
Activity [11]: 100%
Activity [12]: 98%
Activity [13]: 100%
Activity [14]: 94%
